# OX1R antag-1: OX1R (HCRTR1) antagonists, primary screen, fluorescence, CHO/OX1R cells, Fluo-8 calcium, orexin A; Fluo-8 calcium fluorescence; hit rate 0.43% among 330,000; Orexin/Hypocretin receptor type 1 (Homo sapiens), O43613; inhibition, % at 5 µM;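 active = inhibition above its plate's threshold, mean inhibition of all tested compounds on the plate plus 3 SD, cut at about 37% in these data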;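 also: 0% = orexin A challenge wells and 100% = SB-334867-A antagonist wells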
# Target sequence (O43613 whole entry, looked up): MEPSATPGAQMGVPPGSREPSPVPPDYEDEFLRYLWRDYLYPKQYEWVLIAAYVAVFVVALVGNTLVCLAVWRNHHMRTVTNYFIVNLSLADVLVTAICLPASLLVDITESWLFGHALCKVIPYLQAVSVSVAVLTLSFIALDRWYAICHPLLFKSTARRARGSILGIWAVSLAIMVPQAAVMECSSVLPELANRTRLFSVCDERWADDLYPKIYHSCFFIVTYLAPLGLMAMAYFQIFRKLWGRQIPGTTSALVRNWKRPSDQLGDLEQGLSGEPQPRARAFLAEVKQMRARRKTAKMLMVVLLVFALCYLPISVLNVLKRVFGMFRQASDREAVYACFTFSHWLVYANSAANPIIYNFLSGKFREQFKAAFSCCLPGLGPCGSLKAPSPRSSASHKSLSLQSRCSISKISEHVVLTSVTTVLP
# TAAR1 antagonist: human TAAR1 antagonists, primary screen, Fluo-8 calcium fluorescence, CHO RD-HGA16 cells; AID 624466, 2012; antagonist; hit rate 1.5% among 360,000; inhibition, % at 3 µM; Trace amine-associated receptor 1 (Homo sapiens), Q96RJ0;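 active = inhibition above a per-plate cutoff, the mean inhibition of test compounds on that plate plus 3 SD, cut at about 49% in these data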;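 also: 0% = DMSO plus EC80 beta-PEA response and 100% = DMSO alone without agonist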
# Target sequence (Q96RJ0 whole entry, looked up): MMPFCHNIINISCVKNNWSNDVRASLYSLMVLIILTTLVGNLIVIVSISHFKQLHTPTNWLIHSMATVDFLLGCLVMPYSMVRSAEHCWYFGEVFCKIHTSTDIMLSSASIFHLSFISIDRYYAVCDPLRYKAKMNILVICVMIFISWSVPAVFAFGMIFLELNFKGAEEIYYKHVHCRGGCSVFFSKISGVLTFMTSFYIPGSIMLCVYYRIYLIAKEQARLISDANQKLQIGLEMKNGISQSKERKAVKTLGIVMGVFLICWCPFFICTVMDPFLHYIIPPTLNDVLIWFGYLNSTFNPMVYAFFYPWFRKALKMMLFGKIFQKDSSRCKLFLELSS
#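 Test system: CHO RD-HGA16 cells bearing hTAAR1 | Reagent: β-PEA, EC80 | Compound dosing: 3 µM, single point | Schedule: Dye loading 75 min at 37 °C, then 30 min room temperature | Signal: Calcium fluorescence with Fluo-8 | Evaluation: Percent inhibition of PEA-evoked calcium signal, max/basal emission ratio | Control set: DMSO-only wells and EC80 β-PEA-stimulated wells | Repeats: Singlicate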
# TAAR1 agonist: human TAAR1 agonists, primary screen, Fluo-8 calcium fluorescence, CHO RD-HGA16 cells; activation, % at 3 µM; hit rate 0.99% among 360,000; Trace amine-associated receptor 1 (Homo sapiens), Q96RJ0; vehicle wells 0%, saturating PEA agonist 100%;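 active = activation above the mean activation of all test compounds in the run plus 3 SD, cut at about 38% in these data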
#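 System: CHO-derived RD-HGA16 cells with stable Gα16 and human TAAR1. Times: 17-24 h plating, Fluo-8 75 min 37 °C, 30 min RT. Measured by: calcium-sensitive Fluo-8 signal, excitation 470-495, emission 515-575 nm. Read-out basis: % activation relative to PEA EC100 response. Control set: DMSO and PEA EC100. Repeats: no replicates (n 1).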
# OX1R antag-2: antagonists of human orexin 1 receptor (OX1R). inhibition, % at 6.6 µM. Orexin/Hypocretin receptor type 1 (Homo sapiens), O43613. hit rate 1.8% among 330,000. OX1R-expressing cells, FRET antagonist read-out; in the data active = inhibition mostly above about 38%, no sharp cut-off; inactive = mostly below about 40%;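 also: 0% = agonist challenge alone and 100% = reference antagonist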
# GalR3 antagonist: GalR3 antagonists in HEK293 cells, primary screen, cell-based, fluorescence readout | Galanin receptor type 3 (Homo sapiens), O60755 | HEK293 GalR3-CNG cAMP membrane potential fluorescence; galR3 body fused to GalR1 C-terminus | inhibition, % at 3 µM | hit rate 0.44% among 360,000;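 active = inhibition above the screen-wide average plus 3 SD, cut at about 13% in these data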;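 also: forskolin and galanin both at EC90 stimulate the cells; cAMP rise reported by CNG channel membrane potential dye signal; 0% = forskolin plus galanin with DMSO and 100% = forskolin alone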
# CHO parental Ca: ATP-evoked calcium signal inhibitors, parental CHO, primary screen, counter-screen for OX1R antagonist project, cell-based, fluorescence, Fluo-8 calcium dye | parental CHO-K1, ATP-induced calcium, Fluo-8 fluorescence | inhibition, % at 5.6 µM | hit rate 0.63% among 330,000;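 active = inhibition above that plate's mean sample inhibition plus 3 SD, cut at about 26% in these data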;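 also: 0% = ATP-challenged DMSO wells and 100% = DMSO wells without ATP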
#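 Assay system – parental CHO cells · Reagent – ATP stimulus · Detection – intracellular calcium via Fluo-8 no-wash fluorescent dye · Evaluation – percent inhibition of ATP-evoked calcium rise, normalized to controls · Controls – ATP wells versus no-ATP DMSO wells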
# nonsel antag count: nonselective antagonists in TAAR1 counter-screen cells, counter-screen for hTAAR1 antagonist project, cell-based, fluorescence, calcium; shares compounds with TAAR1 antagonist; inhibition, % at 3 µM; hit rate 77% among 2,400; counterscreen cell line, antagonist mode; in the data active = inhibition above about 22%;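 also: CHO-Ga16 host cells stimulated with ATP at an EC80 level; 0% = agonist EC80 plus vehicle and 100% = vehicle without agonist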
# TAAR1 antag conf: human TAAR1 antagonists, retest of hits, confirmation, cell-based, fluorescence | TAAR1-expressing cells, fluorescence antagonist read-out | shares compounds with TAAR1 antagonist | hit rate 40% among 2,400 | AID 651785, 2012 | inhibition, % at 3 µM; in the data active = inhibition above about 49%;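 also: CHO-Ga16 host cells challenged with agonist PEA near its EC80; 0% = agonist at EC80 plus vehicle and 100% = vehicle with no agonist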
# Ga16 nonsel ag: calcium activation in Ga16-expressing cells, counter-screen for TAAR1 antagonist project, cell-based, fluorescence; shares compounds with TAAR1 antagonist; agonist counterscreen; AID 651953, 2012; activation, % at 3 µM; hit rate 18% among 2,400; in the data active = activation above about 12%;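 also: 0% = vehicle wells and 100% = saturating stimulus response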
# TAAR1 ag count: TAAR1 activation by candidate antagonists – cell-based, fluorescence, counter-screen for TAAR1 antagonist project | shares compounds with TAAR1 antagonist | hTAAR1 cell line, agonist mode | activation, % at 3 µM | hit rate 2% among 2,400 | AID 651955, 2012; in the data active = activation above about 37%;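 also: CHO cells stably expressing TAAR1 with calcium dye readout; 0% = DMSO vehicle and 100% = full agonist response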
# Numbers without * were called inactive; . = no result given. In the library only some 4.3% were active in any assay of this set; here they are far more common.
SMILES,OX1R antag-1,TAAR1 antagonist,TAAR1 agonist,OX1R antag-2,GalR3 antagonist,CHO parental Ca,nonsel antag count,TAAR1 antag conf,Ga16 nonsel ag,TAAR1 ag count
CCNC(=O)COc1ccc(F)cc1C(=O)c1cnn(-c2ccccc2)c1,-4,3,0,24,9,-9,.,.,.,.
O=C(C[C@@H]1C/C=C/CC[C@@H](Cc2ccc(F)cc2)C(=O)O[C@@H](c2ccccc2)CNC1=O)NCCO,-29,66*,16,8,-4,24,26*,49*,6,6
CCCC(C(=O)NC(C)(C)C)N(CCN1CCOCC1)C(=O)CNS(=O)(=O)c1ccccc1 (stereo not drawn),-18,-13,1,5,-9,-19,.,.,.,.
Cc1cc(Br)cn2c(Cc3ccccc3C(F)(F)F)c(-c3ccccc3)nc12,.,-3,-1,.,-7,.,.,.,.,.
COC(=O)c1cc(S(=O)(=O)NCC2CCN(C(=O)C(=O)c3cc4ccccc4o3)CC2)cs1,.,-9,1,.,-6,.,.,.,.,.
CN(CC(=O)Nc1ccccc1Br)C(=O)COc1cccc2c1OC(C)(C)C2,-12,-27,2,7,-1,-21,.,.,.,.
O=C(COC(=O)c1c2c(nc3ccccc13)/C(=C\c1cccs1)CCC2)Nc1ccccc1,-12,20,3,10,0,-18,.,.,.,.
COc1cccc(C(=O)NC2CC3CCC(C2)N3Cc2ccccc2)c1 (stereo not drawn),-13,14,0,3,-9,-12,.,.,.,.
N#Cc1ccccc1S(=O)(=O)N1CCN(CC(=O)Nc2ccccc2C(=O)NC2CC2)CC1,-21,56*,14,3,-5,-17,24*,47,8,10
CC/C(=C(/CC)c1ccc(O)cc1)c1ccc(O)cc1,4,57*,0,44,-2,-3,23*,37,4,12
CCOC(=O)c1cc2c(N)c(C(=O)c3cc(C#N)c(SC)nc3C)sc2nc1C,-22,68*,5,16,0,-4,31*,42,4,1
COc1ccccc1/C=C/C(=O)NC(=S)NC(C)C,-15,59*,6,21,0,-26,19,44,10,19
O=C(N/N=C/c1cccnc1)c1cccc(NC(=O)c2ccccc2Cl)c1,-9,6,6,24,-8,-16,.,.,.,.
COc1ccc(-c2nn(Cc3ccccc3)cc2C(=O)N2CCN(c3ncccn3)CC2)cc1OC,-4,-20,8,-1,-3,-27,.,.,.,.
Cc1nc2ccccn2c1C(=O)N/N=C/c1ccc([N+](=O)[O-])cc1,-15,.,.,10,.,5,.,.,.,.
Cc1ccccc1OCCC(=O)OCC(=O)Nc1ccc(C)c(S(=O)(=O)N2CCCCC2)c1,.,32,5,.,-9,.,.,.,.,.
O=C1COc2ccc(NC(=O)c3ccccc3C(=O)O)cc2N1,-7,-15,0,16,-10,4,.,.,.,.
CCOC(=O)N1CCN(Cc2nc3ccc([N+](=O)[O-])cc3c(=O)n2-c2ccccc2F)CC1,-9,71*,19,23,-9,-22,11,15,4,9
COc1cc(-c2cc(C(=O)NCc3ccco3)c3ccccc3n2)cc(OC)c1OC,-40,57*,11,3,-8,-31,23*,42,8,7
COc1ccc(CNC(=O)CN2C(=O)COc3ccc(S(=O)(=O)N4CCCCC4)cc32)cc1,-17,-18,4,10,1,-20,.,.,.,.
CCOC(=O)C1(Cc2ccccc2C)CCCN(C(=O)c2ccc3nccnc3c2)C1 (stereo not drawn),-31,67*,15,7,-3,-17,24*,49*,8,13
COc1cc(/C=C/C(=O)OCC(=O)Nc2cc(C)on2)ccc1OCC#N,.,0,2,.,-5,.,.,.,.,.
Cc1cccc(C)c1NC(=O)CNC(=O)CN1C(=O)NC2(CCc3ccccc32)C1=O (stereo not drawn),-3,-28,3,4,-5,-10,.,.,.,.
CC(C)(C)OC(=O)N(CCc1ccccc1)Cc1ccc(OCc2cccc(NC(=O)C3CCCC3)c2)cc1,.,8,4,.,-6,.,.,.,.,.
CCN(CC)S(=O)(=O)c1ccc(/C(O)=C(\C#N)c2nc3ccccc3n2C)cc1,-9,63*,35,3,-2,-19,35*,49*,13*,14
SMILES,OX1R antag-1,TAAR1 antagonist,TAAR1 agonist,OX1R antag-2,GalR3 antagonist,CHO parental Ca,nonsel antag count,TAAR1 antag conf,Ga16 nonsel ag,TAAR1 ag count
COc1ccc(C(=O)NCC2OCCc3ccccc32)cc1OC (stereo not drawn),-14,2,6,15,2,-9,.,.,.,.
CCC(CC)N1CCN(Cc2nc3ccc([N+](=O)[O-])cc3c(=O)n2-c2ccccc2F)CC1,-19,-15,1,21,-9,-14,.,.,.,.
O=C(Nc1ccc(O)cc1)c1ccc2c(c1)C(=O)N(Cc1ccccc1)C2=O,-4,63*,28,9,0,-2,22*,43,14*,23
COc1ccc(-c2cc(N)n(CCC#N)n2)c(OC)c1,-10,-2,9,2,-4,-8,.,.,.,.
Cc1noc(NS(=O)(=O)c2ccc(NC(=O)c3ccccc3NS(=O)(=O)c3ccc(F)c(F)c3)cc2)c1C,.,1,12,.,-9,.,.,.,.,.
COc1ccc(OC)c(NC(=O)C2CCCN(S(=O)(=O)c3cccc4cccnc34)C2)c1 (stereo not drawn),-7,60*,12,74*,3,-21,24*,40,9,7
O=C(Nc1ccccc1C(=O)Nc1ccccc1C(=O)NCc1ccco1)c1ccco1,31,69*,9,34,-1,4,25*,49*,10,8
COc1cccc(NC(=O)CCSc2ccc3ccccc3n2)c1,-7,76*,-3,22,-8,-10,8,14,3,-1
O=C(NN1C(=O)NC2(CCCCC2)C1=O)c1ccc(Cl)s1,-5,12,10,6,-6,-2,.,.,.,.
C[C@H]1CN(C(=O)OC(C)(C)C)CCN1c1ccc(N2CCS(=O)(=O)CC2)c(C#N)c1,.,67*,21,.,-8,.,47*,60*,16*,13
